Most compounds without a hit are left out; they make up all but 9.8% or so of the library.
Rad51 HR inh: blocks human Rad51 in homologous recombination | Q06609 | inhibition, % at 10 µM | hRad51 DNA strand exchange, fluorescence dequenching | actives 0.085% (n = 200,000);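 active means inhibition above 40% at the single screening dose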;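 further: 0% = DMSO control wells and 100% = blanks with heterologous ssDNA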
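material = hRad51 filaments on single-stranded DNA | reagent = Donor/quencher-labelled 47-bp dsDNA substrate | compound = 10 µM final, single point | schedule = strand-exchange reaction 15 min at room temperature | measured by = fluorescein emission 520 nm, excitation 485 nm | read-out basis = % inhibition versus plate control and blank means | benchmarks = plate controls and plate blanks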
L major viab: Leishmania major promastigote growth inhibition. Leishmania major promastigotes, resazurin fluorescence viability. inhibition, % at 10 µM. actives 9% (n = 200,000). AID 1063; in the data active means inhibition above about 50%;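 further: promastigotes grown with compound for 44 hours at 28 °C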
m-calpain inh: blocks pig calpain II enzyme activity | purified calpain II, fluorogenic peptide substrate, 30 min | inhibition, % at 16 µM | actives 0.37% (n = 220,000) | AID 1236;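 active means inhibition above about 50%, limit read from the data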
WT yeast gro inh: growth inhibition of WT yeast, mitochondrial fusion screen; mitochondrial fusion phenotypic screen, WT strain; inhibition, % at 10 µM; actives 2.1% (n = 190,000); AID 1362; in the data active means inhibition above about 58%; tested in S. cerevisiae
PMI activator: activators of human phosphomannose isomerase; P34949; purified human PMI, coupled resazurin fluorescence, 20 min; hits give high values; 1 = vehicle control, 0 substrate-free wells; activation factor at 20 µM; actives 0.005% (n = 190,000); AID 1214;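 active means activation factor of 2 or more at 20 µM, relative to plate controls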
Target sequence (P34949 whole entry, looked up): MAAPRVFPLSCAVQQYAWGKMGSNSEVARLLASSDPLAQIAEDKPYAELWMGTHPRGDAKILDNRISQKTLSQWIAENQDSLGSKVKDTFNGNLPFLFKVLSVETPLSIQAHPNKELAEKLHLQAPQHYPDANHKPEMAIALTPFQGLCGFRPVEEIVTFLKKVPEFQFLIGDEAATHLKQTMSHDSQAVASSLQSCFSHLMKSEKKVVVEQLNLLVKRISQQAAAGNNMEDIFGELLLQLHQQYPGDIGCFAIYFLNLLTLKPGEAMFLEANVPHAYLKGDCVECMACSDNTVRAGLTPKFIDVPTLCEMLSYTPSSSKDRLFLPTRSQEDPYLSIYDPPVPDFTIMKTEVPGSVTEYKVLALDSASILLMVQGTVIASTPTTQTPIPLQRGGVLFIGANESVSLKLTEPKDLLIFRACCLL
PMI act satM6P: increases human PMI activity with near-saturating mannose 6-phosphate | P34949 | coupled PMI enzyme assay, resazurin fluorescence, 20 min; hits give high values; 1 = untreated enzyme, 0 = substrate-free blank | activation factor at 20 µM | actives 0.34% (n = 190,000);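 active means activation factor of 2 or more at 20 µM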
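test system = human PMI in coupled enzyme assay | medium = HEPES-buffered pH 7.4 with magnesium and detergent | also added = 1.0 mM mannose-6-phosphate substrate with 0.22 mM NADP+ | compound = 20 µM single dose | times = 20 min incubation at room temperature | measured by = resorufin fluorescence (Ex 544/Em 590 nm) from resazurin via diaphorase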
The depositor's hits bear a star; i = inactive; / = not tested or not shown.

SMILES	Rad51 HR inh	L major viab	m-calpain inh	WT yeast gro inh	PMI activator	PMI act satM6P
O=C(Nc1ccc(F)cc1)c1nc2c(nnn2Cc2cccc3ccccc23)c(=O)[nH]1	-8.8	/	-8.4	/	/	/
CC(C)Cc1c2c([nH]c(=S)c1C#N)CCCC2	2.4	-0.6	-0.3	-6.0	1.6	2*
Cc1ccc(NC(/C=C/N(C)C)=C/C(=O)C(F)(F)F)c(C)c1	-5.4	30.2	26.5	80.3*	1	1
COc1ccc(/C=C2\SC(=N)N(c3nccs3)C2=O)cc1OC	-1.2	96.5*	4.7	32.7	0.8	0.9
CCOC(=O)c1sc(/S(C)=N\S(=O)(=O)c2cccc(Cl)c2)c2c1CCC=C2 (stereo not drawn)	/	/	-10.9	/	/	/
COC(=O)N1CCN(CCc2ccccc2)CC1	6.2	96.9*	-22.9	3.9	1	1
COc1cc(NC(=O)C2CCCCC2)c(OC)cc1NC(=O)c1ccco1	1.6	11.4	15.7	3.6	0.8	1.1
Cc1ccccc1C(=O)NC1CCN(Cc2ccccc2)CC1	4.9	85.2*	-26.7	-10.6	0.9	0.8
Cc1c(/C(O)=C2\C(=O)C(=O)N(CCN(C)C)C2c2ccccc2)cnn1-c1ccccc1 (stereo not drawn)	29.5	/	-13.2	/	/	/
COc1ccc(NC(=O)NCCN2CCc3ccccc3C2)cc1	-3.6	14.1	7.1	1.3	0.9	0.9
COc1cc(/C=C2\COC/C(=C\c3cc(OC)c(OC)c(OC)c3)C2=O)cc(OC)c1OC	13.1	/	-4.2	/	/	/
Fc1ccccc1-c1nc(NCc2ccco2)c2ccccc2n1	-0.3	53.4*	19.3	2.2	1	1
O=C(Nc1nc2ccccc2[nH]1)c1ccc(Br)o1	11.4	16.1	-10.3	2.2	1.1	0.8
C=CCn1c(SCC(=O)NCCc2ccccc2)nnc1C(C)NC(=O)c1cccs1 (stereo not drawn)	-3.7	-0.2	-3.5	-3.7	1.1	1.1
Cc1noc(C)c1COc1ccc(C(=O)NCCc2ccccn2)cc1	31.3	6.3	-29.3	-18.8	1	1
Cc1ccc(S(=O)(=O)NCc2ccc(C(=O)NCCN(Cc3ccccc3)C(C)C)cc2)cc1	-43.0	67.4*	-0.5	-18.6	1	1
O=C(N/N=C/c1ccc([N+](=O)[O-])o1)c1ccc(O)cc1	0.8	99.6*	27.1	5.1	1	0.5
Cc1ccc(N2C(=O)C3C4C=CC(CNC(=S)Nc5ccc(F)cc5)(O4)C3C2=O)cc1 (stereo not drawn)	-3.3	66.5*	10.9	-5.5	1.3	1.5
COc1ccc(CN2C3CCCC2CC(NC(=O)/C=C/c2ccccc2)C3)cc1 (stereo not drawn)	-8.8	87.5*	-7.4	-2.3	1	1
O=c1c2sccc2nc(SCc2cc(=O)n3cc(Br)ccc3n2)n1Cc1ccccn1	-8.2	54.6*	29.5	7.0	0.9	0.9
COc1ccc(/C=C/C(=O)O)cc1COc1ccccc1C	14.5	-8.3	-30.1	4.9	1.1	1.1
CCOC(=O)c1c(NC(=O)CCC(=O)O)sc2c1CCCCC2	-8.4	-5.7	-8.6	-23.2	0.7	0.9
O=S(=O)(c1ccccc1)c1cnc(-c2ccccc2)nc1N1CCCCC1	16.0	23.6	10.4	58.4*	0.9	0.9
N#CCN1CCC2(O)CCCCC2C1c1ccc2c(c1)OCO2 (stereo not drawn)	10.1	/	1.0	/	/	/
CCCc1nn(C)c(C(=O)Nc2ccc(C(C)(C)C)cc2)c1Cl	9.9	1.6	32.0	62.6*	0.9	1
SMILES	Rad51 HR inh	L major viab	m-calpain inh	WT yeast gro inh	PMI activator	PMI act satM6P
CCCSc1cc(N2CCN(C)CC2)nc(-c2ccc(OC)cc2)n1	2.2	24.6	-26.8	94.7*	0.9	0.9
Nc1nnn(CC(=O)N/N=C/c2cn[nH]c2-c2ccccc2)n1	0.7	/	-21.9	/	/	/
Nc1c(S(=O)(=O)c2ccccc2)c2nc3ccccc3nc2n1Cc1ccco1	-96.1	77.5*	i	0.4	1.1	1.3
CN(Cc1ccccc1)C(=O)CSc1nc2ccccc2c(=O)n1Cc1ccco1	-2.2	44.7	5.3	24.0	0.7	0.7
C=CCn1c(SCC(=O)Nc2cccc(C(=O)OC)c2)nnc1C(C)NC(=O)c1cccs1 (stereo not drawn)	-3.0	-0.9	17.4	83.1*	0.8	0.8
N/C(=N\OC(=O)COc1ccc(Cl)cc1Cl)c1ccncc1	-8.6	-1.4	21.8	35.5	0.8	0.8
CCCSc1nnc(NC(=O)Nc2ccccc2OC)s1	8.6	/	1.3	/	/	/
Cc1ccc(Nc2nc(NCc3ccco3)c3ccccc3n2)cc1	9.3	100.5*	-66.1	94.1*	1.1	1.1
Cc1ccc(S(=O)(=O)N(C)C)cc1NC(=O)c1ccc(OC(F)(F)F)cc1	-6.0	-1.3	-18.7	3.2	1	1
CC(C)(C)NC(=O)COc1ccc(CNCc2cccs2)cc1	0.0	76.7*	-14.0	1.7	1.1	1.1
Cc1cc(N2CCOCC2)nc2ccc(NC(=S)N3CCCCC3C)cc12 (stereo not drawn)	-3.8	85.5*	-116.5	-35.8	0.5	0.3
COC(=O)C1(NC(=O)NC2CCCCC2)CCCCC1	20.1	/	7.8	/	/	/
CCCNc1cc(=S)nc(N)[nH]1	-41.6	/	29.3	/	/	/
O=c1sc2ccccc2n1Cc1ccccc1	1.8	4.2	14.2	-3.7	1	1.1
Cc1cccc(N(C(=O)CCC(=O)Nc2cc(C)on2)C(C(=O)NC2CCCC2)c2ccc(C)o2)c1 (stereo not drawn)	-12.1	88.9*	10.2	23.0	0.9	0.9
O=C(O)CCC(=O)NNC(=O)c1cccc(Br)c1	2.1	59.6*	0.6	-15.8	0.9	1
Cc1cc(OCCCCCN2CCCC2)ccc1Cl	-55.5	99.3*	0.8	16.7	0.9	0.9
CCOC(=O)C1=C(C)NC(C)=C(C(=O)OCC)C1C(=O)OCC(=O)c1ccc2c(c1)OCCO2	2.5	65.3*	-61.2	-24.7	0.9	0.9
CCCCc1ccc(NC(=O)C(=O)NCCN2CCN(Cc3ccc([N+](=O)[O-])cc3)CC2)cc1	/	11.0	-5.6	17.8	1.1	1.1
O=C(Cn1cccc1C(=O)c1ccccc1)NCCC1=CCCCC1	3.0	41.5	-8.6	6.3	1.1	1.1
COC(=O)C(C)(C)ONC(=O)Nc1ccc(C)cc1	-5.4	-6.6	2.6	-14.8	1	1
O=C1NN(c2ccccc2)C(=O)/C1=C\c1ccc(-c2cc([N+](=O)[O-])ccc2O)o1	13.9	-11.0	-33.6	20.7	0.9	0.9
O=C1CC(N2CCN(C/C=C/c3ccccc3)CC2)C(=O)N1CCc1ccccc1 (stereo not drawn)	-3.5	93.2*	-38.4	-6.8	1	1
CCn1ccnc1CN1CCc2c([nH]c3ccccc23)C1CC(C)C (stereo not drawn)	-0.7	42.9	2.6	57.4	0.9	0.9
CC1(C)Cc2ccccc2C(/C(C#N)=N/O)=N1	-14.2	-0.3	21.2	0.7	1	1
O=C1c2ccccc2C(=O)N1OCc1cccc(Cl)c1	2.3	-1.9	-35.3	-4.5	1	1
O=S(=O)(c1ccc(-c2ccon2)s1)N1CCN(c2ccccn2)CC1	/	/	20.3	/	/	/
NC(N)=Nc1nc(-c2ccccc2)c2ccccc2n1	-12.9	98.2*	-114.0	-8.0	0.9	0.9
CC(=O)c1ccc(NC(=O)Nc2cccc(Cl)c2)cc1	4.9	28.4	26.4	72.3*	0.9	1

Screens deposited in PubChem by several laboratories.
